Reference: PMC10583834 (Chemical Research in Toxicology, 2023)

Key:
CYP3A4 = CYP3A4 inactivation in human liver microsomes; cited from earlier work
women = conditions: cited from earlier work
recombinant CYP2B6 = molecular target: T1, recombinant CYP2B6 (Homo sapiens, UniProt P20813); assay: Glutathione trapping and metabolite formation with recombinant CYP2B6; format: in vitro ADME; conditions: recombinant CYP2B6 100 pmol/mL, 1 mM GSH, 60 min
T1 sequence (P20813 1-491): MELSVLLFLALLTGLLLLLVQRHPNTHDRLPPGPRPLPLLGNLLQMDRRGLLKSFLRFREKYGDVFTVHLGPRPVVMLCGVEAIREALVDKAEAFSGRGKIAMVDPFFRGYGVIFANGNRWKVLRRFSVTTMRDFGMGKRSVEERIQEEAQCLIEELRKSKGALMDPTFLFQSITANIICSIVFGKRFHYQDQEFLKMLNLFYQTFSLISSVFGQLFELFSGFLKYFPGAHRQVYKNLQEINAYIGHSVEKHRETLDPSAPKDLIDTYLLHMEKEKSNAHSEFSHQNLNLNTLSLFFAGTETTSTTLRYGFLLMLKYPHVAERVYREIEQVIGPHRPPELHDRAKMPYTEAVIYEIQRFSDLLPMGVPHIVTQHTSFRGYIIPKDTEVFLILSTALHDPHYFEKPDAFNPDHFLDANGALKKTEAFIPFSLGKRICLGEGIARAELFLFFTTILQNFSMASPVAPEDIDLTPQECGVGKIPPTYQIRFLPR
Summary of the method: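 Test compound at 50 or 100 μM was incubated with recombinant CYP2B6 (100 pmol/mL) in 100 mM potassium phosphate pH 7.4, 3 mM MgCl2 and 1 mM reduced GSH. Reactions were started with NADPH-regenerating mix, with no-NADPH controls, for 60 min. Methanol stop contained 1 μM 4OH-MDZ internal standard. Samples were centrifuged 20 min at 2000 × g, 4 °C. Supernatants were analysed by LC-UV(280 nm)-MS for metabolites and GSH adducts.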

Cc1ccnc2c1NC(=O)c1cccnc1N2C1CC1 [NVP, Nevirapine]
Increased risk for severe rash reactions in women (women): 7 fold
GSH metabolite formation (recombinant CYP2B6): no GSH metabolite was detected
